Measured values: ChEMBL document CHEMBL3414425, “Synthesis and biological evaluation of new imidazo[2,1-b][1,3,4]thiadiazole-benzimidazole derivatives” (Eur J Med Chem, 2015)
≈ marks a conversion by molar mass, not a printed value. Calls of active or inactive are those of the source. The rule behind the calls is not given here.

How the values were obtained:
[1] = system: Mycobacterium tuberculosis; experiment: Antitubercular activity against Mycobacterium tuberculosis H37Rv ATCC 27294/XDR-TB incubated for 28 days by agar dilution method; type: functional; details: 672 h
Summary of the method: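 Agar dilution: two-fold dilutions in Middlebrook 7H11 agar with OADC. Inoculum from fresh 7H11/OADC slants adjusted to 1 mg/mL wet weight in 0.05% Tween 80 saline, diluted 10^-2 (~10⁷ cfu/mL); 5 µL spotted per tube. Incubated 37 °C; MIC, lowest concentration fully inhibiting growth, read after 28 days, in triplicate.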

Escherichia coli [2] = experiment: Antibacterial activity against Escherichia coli at 1 mg/ml incubated for 18 hrs by well plate technique; type: functional; details: read-out: DIZ
Summary of the method: (§1)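 Bacteria kept on nutrient agar at 37 °C, grown statically in nutrient broth (start ~10-100 cfu/mL) at 37 °C for 18-24 h. Suspensions diluted in saline and spread on nutrient agar, then wells cut with a cork borer. Compound in DMSO at 1 or 0.5 mg/mL added to wells, 37 °C, 18 h. Inhibition zone diameter measured minus DMSO value; triplicate; streptomycin standard.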

Escherichia coli [3] = experiment: Antibacterial activity against Escherichia coli at 0.5 mg/ml incubated for 18 hrs by well plate technique; type: functional; details: read-out: DIZ; summary of the method: as §1
Staphylococcus aureus [4] = experiment: Antibacterial activity against Staphylococcus aureus at 1 mg/ml incubated for 18 hrs by well plate technique; type: functional; details: read-out: DIZ; summary of the method: as §1
Staphylococcus aureus [5] = experiment: Antibacterial activity against Staphylococcus aureus at 0.5 mg/ml incubated for 18 hrs by well plate technique; type: functional; details: read-out: DIZ; summary of the method: as §1
Pseudomonas aeruginosa [6] = experiment: Antibacterial activity against Pseudomonas aeruginosa at 1 mg/ml incubated for 18 hrs by well plate technique; type: functional; details: read-out: DIZ; summary of the method: as §1
Pseudomonas aeruginosa [7] = experiment: Antibacterial activity against Pseudomonas aeruginosa at 0.5 mg/ml incubated for 18 hrs by well plate technique; type: functional; details: read-out: DIZ; summary of the method: as §1
Salmonella typhi [8] = experiment: Antibacterial activity against Salmonella typhi at 1 mg/ml incubated for 18 hrs by well plate technique; type: functional, Salmonella enterica subsp. enterica serovar Typhi
Summary of the method: (§2)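 Well diffusion on nutrient agar; strains kept on nutrient agar at 37 °C, grown statically in nutrient broth 18-24 h at 37 °C, diluted in saline, 0.1 ml spread per plate. Compounds in DMSO at 1 and 0.5 mg/mL added to cork-bored wells; 18 h at 37 °C. Inhibition zone diameter measured, DMSO value subtracted; triplicate; streptomycin reference.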

Salmonella typhi [9] = experiment: Antibacterial activity against Salmonella typhi at 0.5 mg/ml incubated for 18 hrs by well plate technique; type: functional, Salmonella enterica subsp. enterica serovar Typhi; summary of the method: as §2
Aspergillus flavus [10] = experiment: Antifungal activity against Aspergillus flavus at 1 mg/ml incubated for 3 days; type: functional; details: 72 h, read-out: IZ
Summary of the method: (§3)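 Well plate method on potato dextrose agar. Fungal stock suspended in distilled water with Tween 80 and swabbed over plates. Samples in DMSO at 1 and 0.5 mg/mL added to wells, incubated 25 °C for 3 days, then scored for inhibition zones; fluconazole standard.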

Aspergillus flavus [11] = experiment: Antifungal activity against Aspergillus flavus at 0.5 mg/ml incubated for 3 days; type: functional; details: 72 h, read-out: IZ; summary of the method: as §3
[12] = system: Chrysosporium keratinophilum; experiment: Antifungal activity against Chrysosporium keratinophilum at 1 mg/ml incubated for 3 days; type: functional; details: 72 h, read-out: IZ; summary of the method: as §3
[13] = system: Chrysosporium keratinophilum; experiment: Antifungal activity against Chrysosporium keratinophilum at 0.5 mg/ml incubated for 3 days; type: functional; details: 72 h, read-out: IZ; summary of the method: as §3
Candida albicans [14] = experiment: Antifungal activity against Candida albicans at 1 mg/ml incubated for 3 days; type: functional; details: 72 h, read-out: IZ; summary of the method: as §3
Candida albicans [15] = experiment: Antifungal activity against Candida albicans at 0.5 mg/ml incubated for 3 days; type: functional; details: 72 h, read-out: IZ; summary of the method: as §3
[16] = Antioxidant activity assessed as DPPH radical scavenging activity incubated for 10 mins by UV-visible spectrometry; type: physicochemical
Summary of the method: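 DPPH free-radical scavenging; absorbance read at 517 nm against a methanol blank. % scavenging = (A control − A sample)/A control × 100.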

[17] = Cytotoxicity against African green monkey Vero cells assessed as growth inhibition at 62.5 ug/ml after 72 hrs by MTT assay; type: cell-based; details: chlorocebus sabaeus, read-out: GI
Summary of the method: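 Vero cells grown in MEM + 10% FBS at 37 °C, 5% CO2. Seeded ~10,000 cells/well, 24 h to a partial monolayer. Compounds in DMSO diluted in MEM + 2% FBS (1 mg/ml stock, two-fold dilutions) for 72 h. MTT 3 h, formazan dissolved in propanol, A540. % inhibition = 100 − (mean OD test/mean OD control × 100).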

[18] = Salmonella enterica, read-out: DIZ
[19] = Salmonella enterica subsp. enterica serovar Typhi

| Compound | MIC [1] [µg/mL] | zone of inhibition at 1000 µg/mL (Escherichia coli [2]) [mm] | zone of inhibition at 500 µg/mL (Escherichia coli [3]) [mm] | zone of inhibition at 1000 µg/mL (Staphylococcus aureus [4]) [mm] | zone of inhibition at 500 µg/mL (Staphylococcus aureus [5]) [mm] | zone of inhibition at 1000 µg/mL (Pseudomonas aeruginosa [6]) [mm] | zone of inhibition at 500 µg/mL (Pseudomonas aeruginosa [7]) [mm] | zone of inhibition at 1000 µg/mL (Salmonella typhi [8]; [18]) [mm] | zone of inhibition at 500 µg/mL (Salmonella typhi [9]; [18]) [mm] | zone of inhibition at 1000 µg/mL (Aspergillus flavus [10]) [mm] | zone of inhibition at 500 µg/mL (Aspergillus flavus [11]) [mm] | zone of inhibition at 1000 µg/mL [12] [mm] | zone of inhibition at 500 µg/mL [13] [mm] | zone of inhibition at 1000 µg/mL (Candida albicans [14]) [mm] | zone of inhibition at 500 µg/mL (Candida albicans [15]) [mm] | inhibition (INH) [16] [%] | inhibition at 72 h, 62.5 ug/ml [17] [%] | diameter of the inhibition zone (DIZ) (Salmonella typhi [8]; [19]) | diameter of the inhibition zone (DIZ) (Salmonella typhi [9]; [19]) |
| --- | --- | --- | --- | --- | --- | --- | --- | --- | --- | --- | --- | --- | --- | --- | --- | --- | --- | --- | --- |
| Cc1nn2c(-c3nc4cc(Cl)ccc4[nH]3)c(-c3ccc(Cl)cc3)nc2s1 | 3.12 (≈ 7.81 µM) | 4 | 2 | 3 | 2 | 4 | 1 | 4 | 2 | 3 | 1 | 5 | 3 | 4 | 2 | 78.8 | 7.12 |  |  |
| Cc1ccc(-c2nn3c(-c4nc5cc(Cl)ccc5[nH]4)c(-c4ccc(Cl)cc4)nc3s2)cc1 | 3.12 (≈ 6.56 µM) | 4 | 2 | 5 | 3 | 3 | 2 |  |  | 5 | 2 | 3 | 1 | 6 | 4 | 65.7 | 7.4 | inactive | inactive |
